Results as given in ChEMBL document CHEMBL1122206, “Use of adenine nucleotide derivatives to assess the potential of exo-active-site-directed reagents as species- or isozyme-specific enzyme inactivators. 5. Interactions of adenosine 5'-triphosphate derivatives with rat pyruvate kinases, Escherichia coli thymidine kinase, and yeast and rat …” (1982).

Experiments:
[1] = Tested for the velocity of 2.8 mM compound relative to that of 2.8 mM MgATP in the assay
In short: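 E. coli TK substrate test. 0.5 h after adding inhibitor, the mixture was diluted to 2.8 mM derivative in thymidine assay medium without ATP and with 1.42 mM MnCl2. Incubated 15 min at 37 °C, in the linear range. [14C]TMP formed was compared with that from 2.8 mM ATP under the same conditions.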

[2] = target: T1, Hexokinase-2 (Rattus norvegicus) (UniProt P27881); assay: Time dependent inhibition of hexokinase 2 activity after 6 h, at 5 mM compound
T1 sequence (whole entry): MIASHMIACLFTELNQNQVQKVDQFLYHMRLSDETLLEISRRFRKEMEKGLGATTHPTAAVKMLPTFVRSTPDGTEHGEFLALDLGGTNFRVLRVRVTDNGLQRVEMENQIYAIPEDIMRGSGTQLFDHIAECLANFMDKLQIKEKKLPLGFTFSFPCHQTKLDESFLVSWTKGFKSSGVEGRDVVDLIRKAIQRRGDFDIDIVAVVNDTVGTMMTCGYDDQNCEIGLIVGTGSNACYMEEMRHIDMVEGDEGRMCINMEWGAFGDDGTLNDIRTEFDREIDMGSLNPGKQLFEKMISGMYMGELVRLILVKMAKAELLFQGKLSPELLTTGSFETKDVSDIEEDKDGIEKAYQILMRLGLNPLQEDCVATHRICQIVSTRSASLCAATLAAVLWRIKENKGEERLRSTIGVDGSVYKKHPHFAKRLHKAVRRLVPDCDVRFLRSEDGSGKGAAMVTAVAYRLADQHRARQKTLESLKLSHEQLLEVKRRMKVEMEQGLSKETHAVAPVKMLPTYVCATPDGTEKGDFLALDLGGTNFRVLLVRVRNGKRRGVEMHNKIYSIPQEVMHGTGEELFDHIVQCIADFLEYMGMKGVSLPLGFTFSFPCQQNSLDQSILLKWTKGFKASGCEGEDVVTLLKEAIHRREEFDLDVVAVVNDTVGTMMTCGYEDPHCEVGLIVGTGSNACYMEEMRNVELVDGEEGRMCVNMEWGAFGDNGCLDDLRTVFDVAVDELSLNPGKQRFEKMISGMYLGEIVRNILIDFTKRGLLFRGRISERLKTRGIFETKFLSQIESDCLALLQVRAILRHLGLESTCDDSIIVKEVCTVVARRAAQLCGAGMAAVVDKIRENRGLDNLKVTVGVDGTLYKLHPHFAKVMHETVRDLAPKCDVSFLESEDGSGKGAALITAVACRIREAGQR

[3] = target: T2, Hexokinase-3 (Rattus norvegicus) (UniProt P27926); assay: Time dependent inhibition of Hexokinase type III activity after 6 hr, at 22 degrees celsius, at 5 mM compound
T2 sequence (whole entry): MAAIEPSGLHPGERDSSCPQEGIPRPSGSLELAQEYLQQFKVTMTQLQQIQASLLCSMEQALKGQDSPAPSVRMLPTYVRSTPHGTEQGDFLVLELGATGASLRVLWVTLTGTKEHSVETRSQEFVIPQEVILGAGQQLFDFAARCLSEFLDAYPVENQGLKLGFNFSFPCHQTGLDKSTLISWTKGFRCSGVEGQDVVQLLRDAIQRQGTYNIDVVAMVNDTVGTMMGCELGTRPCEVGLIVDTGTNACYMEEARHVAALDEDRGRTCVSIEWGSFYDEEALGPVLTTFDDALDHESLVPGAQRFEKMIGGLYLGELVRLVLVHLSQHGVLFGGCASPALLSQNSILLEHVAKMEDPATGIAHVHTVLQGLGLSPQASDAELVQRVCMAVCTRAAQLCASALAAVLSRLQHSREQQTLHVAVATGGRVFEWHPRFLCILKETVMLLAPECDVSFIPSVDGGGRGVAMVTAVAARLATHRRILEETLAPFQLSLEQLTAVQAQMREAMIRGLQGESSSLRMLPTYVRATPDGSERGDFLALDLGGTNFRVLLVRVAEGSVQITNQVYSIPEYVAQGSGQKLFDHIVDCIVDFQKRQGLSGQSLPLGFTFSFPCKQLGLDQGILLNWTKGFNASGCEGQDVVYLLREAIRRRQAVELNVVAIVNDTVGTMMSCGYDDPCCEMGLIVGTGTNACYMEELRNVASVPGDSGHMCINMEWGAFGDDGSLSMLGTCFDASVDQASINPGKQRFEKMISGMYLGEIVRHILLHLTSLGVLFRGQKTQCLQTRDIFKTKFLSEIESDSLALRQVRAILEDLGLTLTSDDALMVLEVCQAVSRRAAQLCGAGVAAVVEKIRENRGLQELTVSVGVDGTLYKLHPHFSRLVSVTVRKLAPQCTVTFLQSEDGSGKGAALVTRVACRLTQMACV

[4] = target: Thymidine kinase (Escherichia coli) (UniProt P23331); assay: Compound tested for the loss of thymidine kinase activity from Escherichia coli after 6 hr at 0 degrees C at 10 mM
[5] = target: Thymidine kinase (Escherichia coli) (UniProt P23331); assay: Compound was tested for the initial inhibition of thymidine kinase by 1.4 mM compound in the presence of 5.7 mM ATP
Saccharomyces cerevisiae [6] = assay: Time dependent inhibition of hexokinase activity after 6 hr, at 22 degrees celsius, with 5 mM ATP derivative in yeast.
[7] = target: T2, Hexokinase-3 (Rattus norvegicus); assay: Time dependent inhibition of Hexokinase type III activity after 6 h, at 22 degrees celsius, at 5 mM
[8] = target: T3, Hexokinase-1 (Rattus norvegicus) (UniProt P05708); assay: Time dependent inhibition of Hexokinase type I activity after 6 h, at 22 degrees celsius, at 5 mM compound
T3 sequence (whole entry): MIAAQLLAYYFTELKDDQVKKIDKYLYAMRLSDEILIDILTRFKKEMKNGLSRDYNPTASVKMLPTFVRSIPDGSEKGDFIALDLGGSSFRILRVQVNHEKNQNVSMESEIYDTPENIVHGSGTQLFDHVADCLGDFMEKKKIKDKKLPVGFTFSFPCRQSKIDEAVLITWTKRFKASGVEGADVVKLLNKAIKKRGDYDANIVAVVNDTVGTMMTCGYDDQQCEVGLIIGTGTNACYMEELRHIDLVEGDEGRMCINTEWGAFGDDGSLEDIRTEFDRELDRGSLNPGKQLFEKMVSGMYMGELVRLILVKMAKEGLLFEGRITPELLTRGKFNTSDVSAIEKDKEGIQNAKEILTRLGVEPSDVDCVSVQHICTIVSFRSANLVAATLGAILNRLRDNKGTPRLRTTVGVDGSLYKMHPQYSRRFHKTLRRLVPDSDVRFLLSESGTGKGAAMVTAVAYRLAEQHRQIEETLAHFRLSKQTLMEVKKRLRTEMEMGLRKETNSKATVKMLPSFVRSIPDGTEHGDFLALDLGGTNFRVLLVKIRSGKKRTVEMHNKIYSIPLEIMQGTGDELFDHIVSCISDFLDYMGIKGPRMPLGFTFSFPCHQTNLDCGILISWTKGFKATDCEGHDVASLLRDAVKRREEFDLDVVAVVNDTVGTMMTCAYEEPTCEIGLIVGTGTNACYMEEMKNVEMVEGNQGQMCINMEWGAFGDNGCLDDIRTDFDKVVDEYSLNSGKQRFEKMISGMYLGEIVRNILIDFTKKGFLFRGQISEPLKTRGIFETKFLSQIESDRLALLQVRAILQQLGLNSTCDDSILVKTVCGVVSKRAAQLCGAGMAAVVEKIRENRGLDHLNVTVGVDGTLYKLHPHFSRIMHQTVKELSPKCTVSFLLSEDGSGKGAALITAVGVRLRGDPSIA

[9] = target: Thymidine kinase (Escherichia coli) (UniProt P23331); assay: Compound was tested for the initial inhibition of thymidine kinase by 1.4 mM compound in the presence of 5.7 mM ATP in Escherichia coli
[10] = target: Thymidine kinase (Escherichia coli) (UniProt P23331); assay: Compound was tested for the lose of thymidine kinase activity after 6 h, at 0 degrees celsius, with 10 mM ATP derivative. values were expressed in percent
[11] = Extent of inactivation caused by the compound was reported.; type: functional
[12] = target: T1, Hexokinase-2 (Rattus norvegicus); assay: Substrate activity against Rat hexokinase II as 1:1 Mg complex at 5.0 mM
In short: (§1)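 Hexokinase activity read at 22 °C as A340 change, coupled to glucose-6-phosphate dehydrogenase, in 0.05 M Tris-HCl pH 7.6 with 6.6 mM MgCl2, 10 mM α-D-glucose and 0.93 mM NADP. Donor was 5.0 mM MgATP derivative (1:1 Mg complex) in place of ATP. Yeast HK was isoelectric-focused. Rat HK I and III came from electrofocused liver extract, HK II from dialysed muscle extract.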

[13] = target: T3, Hexokinase-1 (Rattus norvegicus); assay: Substrate activity for rat hexokinase I as 1:1 Mg complex at 5.0 mM; in short: as §1
[14] = target: T2, Hexokinase-3 (Rattus norvegicus); assay: Substrate activity for rat hexokinase III as 1:1 Mg complex at 5.0 mM; in short: as §1
Saccharomyces cerevisiae [15] = assay: Substrate activity against yeast hexokinase as 1:1 Mg complexes at 5.0 mM; in short: as §1
[16] = target: Thymidine kinase (Escherichia coli) (UniProt P23331); assay: Compound was tested for the loss of thymidine kinase activity from Escherichia coli after 6 hr at 0 degrees C at 10 mM
Saccharomyces cerevisiae [17] = assay: Compound was tested for time dependent inhibition of hexokinase activity after 6 hr, at 22 degrees celsius, with 5 mM ATP derivative in yeast hexokinase
[18] = target: T3, Hexokinase-1 (Rattus norvegicus); assay: Time dependent inhibition of Hexokinase, type I activity after 6 h, at 22 degrees celsius, at 5 mM compound
[19] = target: Thymidine kinase (Escherichia coli) (UniProt P23331); assay: Compound was tested for the initial inhibition of Thymidine kinase by 1.4 mM compound in the presence of 5.7 mM ATP
[20] = target: Thymidine kinase (Escherichia coli) (UniProt P23331); assay: Compound was tested for the loss of Thymidine kinase activity from Escherichia coli after 6 h at 0 degrees C at 10 mM
Saccharomyces cerevisiae [21] = assay: Compound was tested for time dependent inhibition of hexokinase activity after 6 h at 22 degrees celsius, with 5 mM compound in yeast hexokinase
[22] = target: T3, Hexokinase-1 (Rattus norvegicus); assay: Time dependent inhibition of Hexokinase type I activity after 6 h, at 0 degrees celsius, at 10 mM compound
[23] = target: T1, Hexokinase-2 (Rattus norvegicus); assay: Time dependent inhibition of hexokinase 2 activity after 6 h, at 10 mM compound
[24] = target: T2, Hexokinase-3 (Rattus norvegicus); assay: Time dependent inhibition of Hexokinase type III activity after 6 h, at 0 degrees celsius, at 10 mM

Thymidine kinase (Escherichia coli), sequence (P23331 whole entry, looked up): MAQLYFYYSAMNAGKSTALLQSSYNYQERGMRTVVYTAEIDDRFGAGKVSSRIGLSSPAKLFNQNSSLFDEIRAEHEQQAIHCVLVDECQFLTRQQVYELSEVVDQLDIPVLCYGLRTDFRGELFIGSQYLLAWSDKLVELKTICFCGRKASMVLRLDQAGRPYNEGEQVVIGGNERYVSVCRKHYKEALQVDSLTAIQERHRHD

Structure (SMILES): O=C(CI)NCCCCNc1ncnc2c1ncn2[C@@H]1O[C@H](COP(=O)(O)OP(=O)(O)OP(=O)(O)O)[C@@H](O)[C@H]1O
- Velocity [1]: 68%
- inhibition [2]: 0%
- inhibition [3]: 0%
- inhibition [4]: 0%
- inhibition [5]: 39%
- inhibition (Saccharomyces cerevisiae [6]): 0%

Structure (SMILES): O=C(CI)NCCCCCCCNc1ncnc2c1ncn2[C@@H]1O[C@H](COP(=O)(O)OP(=O)(O)OP(=O)(O)O)[C@@H](O)[C@H]1O
- Velocity [1]: 38%
- inhibition [2]: 30%
- inhibition [7]: 20%
- inhibition [8]: 20%
- inhibition (Saccharomyces cerevisiae [6]): 22%
- inhibition [9]: 10%
- inhibition [10]: 0%

Structure (SMILES): O=C(CI)NCCCCCCNc1ncnc2c1ncn2[C@@H]1O[C@H](COP(=O)(O)OP(=O)(O)OP(=O)(O)O)[C@@H](O)[C@H]1O
- Inactivation [11]: > 90%
- inhibition [2]: 35%
- inhibition [3]: 33%
- inhibition [4]: 0%
- inhibition [5]: 0%

Structure (SMILES): O=C(CI)NCCCCCC(=O)NCCCCCCNc1ncnc2c1ncn2[C@@H]1O[C@H](COP(=O)(O)OP(=O)(O)OP(=O)(O)O)[C@@H](O)[C@H]1O
- Relative velocity [12]: 0.63
- Relative velocity [13]: 1.25
- Relative velocity [14]: 1.37
- Relative velocity (Saccharomyces cerevisiae [15]): 1.02
- Velocity [1]: 37%
- inhibition [2]: 0%
- inhibition [7]: 0%
- inhibition [8]: 0%
- inhibition [5]: 8%
- inhibition [16]: 0%
- inhibition (Saccharomyces cerevisiae [17]): 0%

Structure (SMILES): O=C(CI)NCCCNc1ncnc2c1ncn2[C@@H]1O[C@H](COP(=O)(O)OP(=O)(O)OP(=O)(O)O)[C@@H](O)[C@H]1O
- Velocity [1]: 32%
- inhibition [2]: 0%
- inhibition [7]: 0%
- inhibition [18]: 0%
- inhibition [19]: 6%
- inhibition [20]: 0%
- inhibition (Saccharomyces cerevisiae [21]): 0%

Structure (SMILES): O=C(CI)NCCNc1ncnc2c1ncn2[C@@H]1O[C@H](COP(=O)(O)OP(=O)(O)OP(=O)(O)O)[C@@H](O)[C@H]1O
- Relative velocity [12]: 0.34
- Relative velocity [13]: 0.58
- Relative velocity [14]: 0.5
- Relative velocity (Saccharomyces cerevisiae [15]): 0.75
- Velocity [1]: 35%
- inhibition [2]: 0%
- inhibition [7]: 0%
- inhibition [8]: 0%
- inhibition [9]: 3%
- inhibition (Saccharomyces cerevisiae [17]): 0%
- inhibition [10]: 0%

Structure (SMILES): NC(=O)CI.Nc1ncnc2c1ncn2[C@@H]1O[C@H](COP(=O)(O)OP(=O)(O)OP(=O)(O)O)[C@@H](O)[C@H]1O
- inhibition [2]: 7%
- inhibition [7]: 0%
- inhibition [8]: 5%
- inhibition (Saccharomyces cerevisiae [21]): 0%

Structure (SMILES): O=C(CI)NCC(=O)NCCCCCCNc1ncnc2c1ncn2[C@@H]1O[C@H](COP(=O)(O)OP(=O)(O)OP(=O)(O)O)[C@@H](O)[C@H]1O
- Relative velocity [12]: 0.63
- Relative velocity [13]: 0.92
- Relative velocity [14]: 2.06
- Relative velocity (Saccharomyces cerevisiae [15]): 0.52
- Velocity [1]: 63%
- inhibition [22]: 0%
- inhibition [23]: 0%
- inhibition [24]: 0%
